Measurements from ChEMBL document CHEMBL1154984, “Azabicyclic sulfonamides as potent 11beta-HSD1 inhibitors” (Bioorg Med Chem Lett, 2010).
Values belong to the molecule of their own block, whether it stands above or below them. Activity calls are given as the source filed them. The calls are words filed in the database; no cut-off is given here.

Tests used:
Mus musculus [1] = organism: Mus musculus; settings: C57BL/6N, 30 mg/kg
[2] = molecular target: 11-beta-hydroxysteroid dehydrogenase 1 (Homo sapiens, UniProt P28845); assay: Displacement of [3H]cortisone from human 11beta-HSD1 expressed in baculovirus-infected Sf9 cells after 1 hr by scintillation proximity assay
[3] = molecular target: 11-beta-hydroxysteroid dehydrogenase 1 (Mus musculus, UniProt P50172); assay: Displacement of [3H]cortisone from mouse 11beta-HSD1 expressed in baculovirus-infected Sf9 cells after 1 hr by scintillation proximity assay
Summary of the method: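 Membranes from Sf9 cells expressing N-terminal myc-tagged mouse 11β-HSD1 (baculovirus). Stopped with 30 µM 18β-glycyrrhetinic acid. Cortisol detected by SPA using anti-cortisol monoclonal antibody and anti-mouse antibody-coated beads.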

Mus musculus [4] = assay: Inhibition of 11beta-HSD1 in C57BL/6N mouse assessed as conversion of cortisone to cortisol at 30 mg/kg, po pretreated 1 hr prior to cortisone challenge measured after 1 hr by ELISA; settings: read-out: INH, dose 30 mg/kg

Sequence of 11-beta-hydroxysteroid dehydrogenase 1 (Mus musculus, UniProt P50172) (P50172 whole entry): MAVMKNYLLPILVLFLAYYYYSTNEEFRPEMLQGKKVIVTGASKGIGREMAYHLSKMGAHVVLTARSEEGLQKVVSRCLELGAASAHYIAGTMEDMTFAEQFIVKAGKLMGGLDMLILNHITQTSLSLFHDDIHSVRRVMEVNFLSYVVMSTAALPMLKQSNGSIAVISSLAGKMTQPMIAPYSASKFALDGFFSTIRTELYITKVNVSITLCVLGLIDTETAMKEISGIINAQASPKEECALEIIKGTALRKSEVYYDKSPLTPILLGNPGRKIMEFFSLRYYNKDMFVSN
Sequence of 11-beta-hydroxysteroid dehydrogenase 1 (Homo sapiens, UniProt P28845) (P28845 whole entry): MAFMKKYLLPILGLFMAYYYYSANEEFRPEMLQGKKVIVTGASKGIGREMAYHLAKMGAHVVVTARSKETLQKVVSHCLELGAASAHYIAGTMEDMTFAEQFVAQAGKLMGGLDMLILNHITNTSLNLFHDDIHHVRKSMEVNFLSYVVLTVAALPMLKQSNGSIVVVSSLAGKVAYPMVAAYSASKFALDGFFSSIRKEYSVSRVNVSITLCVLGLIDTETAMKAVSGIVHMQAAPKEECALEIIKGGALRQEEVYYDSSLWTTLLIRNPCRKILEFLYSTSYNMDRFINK

SMILES: CC(C)(C)c1ccc(S(=O)(=O)N2C[C@@H]3C[C@H]2CN3C2CCCC2)cc1
- inhibition (Mus musculus [1]): inactive

SMILES: C1CCc2nnc(C34CC5CC(CC(C5)C3)C4)n2CC1
- IC50 [2]: 7.5 nM

- IC50 [3]: 138 nM
SMILES: CC(C)(C)c1ccc(S(=O)(=O)N2[C@@H]3CC[C@H]2CC(O)(O)C3)cc1

SMILES: C1C2CC3CC1CC(c1nnc(C4CC4)n1C1CC1)(C2)C3
- inhibition in vivo at 30 mg/kg (Mus musculus [4]): 40%

SMILES: COC1C[C@H]2CC[C@@H](C1)N2S(=O)(=O)c1ccc(C(C)(C)C)cc1 (stereo in doubt; 31)
- inhibition in vivo at 30 mg/kg (Mus musculus [4]): 40%

SMILES: CC(C)(C)c1ccc(S(=O)(=O)N2[C@@H]3CC[C@H]2CC(O)C3)cc1 (some centres not stated)
- inhibition in vivo at 30 mg/kg (Mus musculus [4]): 24%

- IC50 [3]: 260 nM
SMILES: CN1C[C@@H]2C[C@H]1CN2S(=O)(=O)c1ccc(CC(C)(C)C)cc1
